Reference: ChEMBL document CHEMBL4265973, “Broad-spectrum antibacterial amphiphilic aminoglycosides: A new focus on the structure of the lipophilic groups extends the series of active dialkyl neamines” (Eur J Med Chem, 2018)
Values after ≈ are worked out from the molar mass of the structure shown.

Tests used:
[1] = test system: Escherichia coli; experiment: Antibacterial activity against Escherichia coli PAZ505H8101 harboring AAC6'-1B by microdilution assay; type: functional
Procedure, shortened: (§1)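 Broth microdilution MIC per CLSI recommendations, fresh culture in cation-adjusted Mueller-Hinton broth, starting inoculum 10^6 cells.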

[2] = test system: Acinetobacter lwoffii; experiment: Antibacterial activity against Acinetobacter lwoffii ATCC 17925 by microdilution assay; type: functional
Procedure, shortened: (§2)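 Broth microdilution per CLSI recommendations, using a fresh culture in cation-adjusted Mueller-Hinton broth (CA-MHB) and a starting inoculum of 10^6 cells; the MIC is the value read.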

[3] = test system: Klebsiella pneumoniae; experiment: Antibacterial activity against Klebsiella pneumoniae 700603 by microdilution assay; type: functional; procedure, shortened: as §2
[4] = test system: Acinetobacter lwoffii; experiment: Antibacterial activity against Acinetobacter lwoffii AI.88-483 harboring APH3'-6A by microdilution assay; type: functional; procedure, shortened: as §1
[5] = test system: Escherichia coli; experiment: Antibacterial activity against Escherichia coli L8058.1 harboring ANT2'-1A by microdilution assay; type: functional; procedure, shortened: as §1
[6] = test system: Staphylococcus aureus; experiment: Antibacterial activity against methicillin-resistant Staphylococcus aureus ATCC 33592 by microdilution assay; type: functional; procedure, shortened: as §1
[7] = test system: Staphylococcus aureus; experiment: Antibacterial activity against Staphylococcus aureus ATCC 25923 by microdilution assay; type: functional; procedure, shortened: as §1
[8] = test system: Escherichia coli; experiment: microbe, parasite or virus in culture; details: ATCC 25922
[9] = test system: Pseudomonas aeruginosa; experiment: Antibacterial activity against Pseudomonas aeruginosa FO3 harboring AAC6'-2A by microdilution assay; type: functional; procedure, shortened: as §1
[10] = test system: Pseudomonas aeruginosa; experiment: Antibacterial activity against Pseudomonas aeruginosa PA406 harboring triABC deletion mutant by microdilution assay; type: functional; procedure, shortened: as §1
[11] = test system: Pseudomonas aeruginosa; experiment: Antibacterial activity against Pseudomonas aeruginosa ATCC 27853 by microdilution assay; type: functional; procedure, shortened: as §2
[12] = test system: Pseudomonas aeruginosa; experiment: Antibacterial activity against Pseudomonas aeruginosa PA22 harboring surexp MexXY by microdilution assay; type: functional; procedure, shortened: as §1
[13] = test system: Staphylococcus aureus; experiment: Antibacterial activity against Staphylococcus aureus SA-1 expressing NorA pump by microdilution assay
[14] = Cytotoxicity against mouse J774 cells assessed as cell viability at 30 uM after 24 hrs by MTT assay relative to control; type: cell-based; details: J774 cells, read-out: Activity
Procedure, shortened: (§3)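 Murine J774 macrophages are exposed for 24 h to compound at 10 or 30 µM, then given 0.2 mg/mL MTT for 1 h. The reaction is stopped with DMSO and OD read at 570 nm; viability is metabolic activity as % of control. The number of independent experiments is given per value.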

[15] = Cytotoxicity against mouse J774 cells assessed as cell viability at 10 uM after 24 hrs by MTT assay relative to control; type: cell-based; details: J774 cells, read-out: Activity; procedure, shortened: as §3

NC[C@H]1O[C@H](O[C@H]2[C@H](O)[C@@H](O[C@H]3O[C@H](CO)[C@@H](O)[C@H](N)[C@H]3O)[C@H](N)C[C@@H]2N)[C@H](N)C[C@@H]1O [TOBRAMYCIN]
MIC [1]: 32 µg/mL (≈ 68.4 µM) | MIC [2]: < 0.25 µg/mL | MIC [3]: 4 to 8 µg/mL (≈ 8.56 to 17.1 µM) | MIC [4]: 0.5 to 1 µg/mL (≈ 1.07 to 2.14 µM) | MIC [5]: 64 µg/mL (≈ 137 µM) | MIC [6]: 64 µg/mL (≈ 137 µM) | MIC [7]: 0.25 to 0.5 µg/mL (≈ 0.535 to 1.07 µM) | MIC [8]: 1 µg/mL (≈ 2.14 µM) | MIC [9]: 128 µg/mL (≈ 274 µM) | MIC [10]: < 0.25 µg/mL | MIC [11]: < 0.25 µg/mL | MIC [12]: 0.5 µg/mL (≈ 1.07 µM) | MIC [13]: 0.5 µg/mL (≈ 1.07 µM)

CCCCCCCO[C@@H]1[C@@H](N)[C@@H](O[C@H]2[C@H](O)[C@@H](O)[C@H](N)C[C@@H]2N)O[C@H](CN)[C@H]1O
MIC [1]: > 128 µg/mL | MIC [2]: 64 µg/mL (≈ 152 µM) | viability at 24 h, 30 µM [14]: 70.2% | MIC [3]: > 128 µg/mL | MIC [4]: > 128 µg/mL | MIC [5]: > 128 µg/mL | MIC [6]: > 128 µg/mL | MIC [7]: > 128 µg/mL | MIC [8]: > 128 µg/mL | MIC [9]: > 128 µg/mL | MIC [10]: > 128 µg/mL | MIC [11]: > 128 µg/mL | MIC [12]: > 128 µg/mL | MIC [13]: > 128 µg/mL | viability at 24 h, 10 µM [15]: 77.5%

CCCCCCCCO[C@@H]1[C@@H](N)[C@@H](O[C@H]2[C@H](O)[C@@H](OCCCCCCCC)[C@H](N)C[C@@H]2N)O[C@H](CN)[C@H]1O
MIC [1]: 2 to 4 µg/mL (≈ 3.66 to 7.32 µM) | MIC [2]: 2 to 4 µg/mL (≈ 3.66 to 7.32 µM) | viability at 24 h, 30 µM [14]: 65.1% | MIC [3]: 8 µg/mL (≈ 14.6 µM) | MIC [4]: 128 µg/mL (≈ 234 µM) | MIC [5]: 4 µg/mL (≈ 7.32 µM) | MIC [6]: 2 µg/mL (≈ 3.66 µM) | MIC [7]: 1 µg/mL (≈ 1.83 µM) | MIC [8]: 4 µg/mL (≈ 7.32 µM) | MIC [9]: 8 µg/mL (≈ 14.6 µM) | MIC [10]: 2 µg/mL (≈ 3.66 µM) | MIC [11]: 2 µg/mL (≈ 3.66 µM) | MIC [12]: 8 µg/mL (≈ 14.6 µM) | MIC [13]: 1 µg/mL (≈ 1.83 µM) | viability at 24 h, 10 µM [15]: 91.3%

NC[C@@H]1O[C@H](O[C@H]2[C@@H](O)[C@H](O[C@@H]3[C@@H](O)[C@H](N)C[C@H](N)[C@H]3O[C@H]3O[C@H](CN)[C@@H](O)[C@H](O)[C@H]3N)O[C@@H]2CO)[C@H](N)[C@@H](O)[C@@H]1O [FRAMYCETIN]
MIC [1]: 4 µg/mL (≈ 6.51 µM) | MIC [2]: < 0.25 µg/mL | MIC [3]: 4 to 8 µg/mL (≈ 6.51 to 13 µM) | MIC [4]: 64 to 128 µg/mL (≈ 104 to 208 µM) | MIC [5]: 1 µg/mL (≈ 1.63 µM) | MIC [6]: > 128 µg/mL | MIC [7]: 1 to 2 µg/mL (≈ 1.63 to 3.25 µM) | MIC [8]: 2 µg/mL (≈ 3.25 µM) | MIC [9]: 128 µg/mL (≈ 208 µM) | MIC [10]: 2 to 4 µg/mL (≈ 3.25 to 6.51 µM) | MIC [11]: 64 µg/mL (≈ 104 µM) | MIC [12]: 32 to 64 µg/mL (≈ 52.1 to 104 µM) | MIC [13]: 0.5 to 1 µg/mL (≈ 0.813 to 1.63 µM)

CCCCCCCCCCCO[C@@H]1[C@@H](N)[C@@H](O[C@H]2[C@H](O)[C@@H](OCCCCCCCCCCC)[C@H](N)C[C@@H]2N)O[C@H](CN)[C@H]1O
MIC [1]: 16 µg/mL (≈ 25.4 µM) | MIC [2]: 32 µg/mL (≈ 50.7 µM) | viability at 24 h, 30 µM [14]: 14.1% | MIC [3]: 32 µg/mL (≈ 50.7 µM) | MIC [4]: 32 µg/mL (≈ 50.7 µM) | MIC [5]: 16 µg/mL (≈ 25.4 µM) | MIC [6]: 64 µg/mL (≈ 101 µM) | MIC [7]: 8 µg/mL (≈ 12.7 µM) | MIC [8]: 4 µg/mL (≈ 6.34 µM) | MIC [9]: 16 µg/mL (≈ 25.4 µM) | MIC [10]: 16 µg/mL (≈ 25.4 µM) | MIC [11]: 16 µg/mL (≈ 25.4 µM) | MIC [12]: 16 µg/mL (≈ 25.4 µM) | MIC [13]: 8 µg/mL (≈ 12.7 µM) | viability at 24 h, 10 µM [15]: 81.7%

CCCCCCCCCCCO[C@@H]1[C@@H](O)[C@H](O[C@H]2O[C@H](CN)[C@@H](O)[C@H](O)[C@H]2N)[C@@H](N)C[C@H]1N
MIC [1]: > 128 µg/mL | MIC [2]: 64 µg/mL (≈ 134 µM) | viability at 24 h, 30 µM [14]: 83.4% | MIC [3]: > 128 µg/mL | MIC [4]: > 128 µg/mL | MIC [5]: > 128 µg/mL | MIC [6]: 8 µg/mL (≈ 16.8 µM) | MIC [7]: 32 µg/mL (≈ 67.1 µM) | MIC [8]: > 128 µg/mL | MIC [9]: > 128 µg/mL | MIC [10]: 16 µg/mL (≈ 33.6 µM) | MIC [11]: > 128 µg/mL | MIC [12]: > 128 µg/mL | MIC [13]: 8 µg/mL (≈ 16.8 µM) | viability at 24 h, 10 µM [15]: 74.7%

CCCCCCCCCCCO[C@@H]1[C@@H](N)[C@@H](O[C@H]2[C@H](O)[C@@H](O)[C@H](N)C[C@@H]2N)O[C@H](CN)[C@H]1O
MIC [1]: 32 µg/mL (≈ 67.1 µM) | MIC [2]: 32 µg/mL (≈ 67.1 µM) | viability at 24 h, 30 µM [14]: 77.1% | MIC [3]: > 128 µg/mL | MIC [4]: > 128 µg/mL | MIC [5]: 32 µg/mL (≈ 67.1 µM) | MIC [6]: 16 µg/mL (≈ 33.6 µM) | MIC [7]: 16 µg/mL (≈ 33.6 µM) | MIC [8]: 64 µg/mL (≈ 134 µM) | MIC [9]: > 128 µg/mL | MIC [10]: 4 to 8 µg/mL (≈ 8.39 to 16.8 µM) | MIC [11]: > 128 µg/mL | MIC [12]: > 128 µg/mL | MIC [13]: 16 µg/mL (≈ 33.6 µM) | viability at 24 h, 10 µM [15]: 81.8%

CCCCCCCCCCO[C@@H]1[C@@H](N)[C@@H](O[C@H]2[C@H](O)[C@@H](OCCCCCCCCCC)[C@H](N)C[C@@H]2N)O[C@H](CN)[C@H]1O
MIC [1]: 8 µg/mL (≈ 13.3 µM) | MIC [2]: 2 µg/mL (≈ 3.32 µM) | viability at 24 h, 30 µM [14]: 14.5% | MIC [3]: 16 µg/mL (≈ 26.5 µM) | MIC [4]: 64 µg/mL (≈ 106 µM) | MIC [5]: 128 µg/mL (≈ 212 µM) | MIC [6]: 1 to 2 µg/mL (≈ 1.66 to 3.32 µM) | MIC [7]: 1 µg/mL (≈ 1.66 µM) | MIC [8]: 2 µg/mL (≈ 3.32 µM) | MIC [9]: 4 µg/mL (≈ 6.63 µM) | MIC [10]: 8 µg/mL (≈ 13.3 µM) | MIC [11]: 4 µg/mL (≈ 6.63 µM) | MIC [12]: 4 µg/mL (≈ 6.63 µM) | MIC [13]: 1 µg/mL (≈ 1.66 µM) | viability at 24 h, 10 µM [15]: 85.5%

CCCCCCCCCO[C@@H]1[C@@H](N)[C@@H](O[C@H]2[C@H](O)[C@@H](O)[C@H](N)C[C@@H]2N)O[C@H](CN)[C@H]1OCCCCCCCCC
MIC [1]: 4 to 8 µg/mL (≈ 6.96 to 13.9 µM) | MIC [2]: 4 to 8 µg/mL (≈ 6.96 to 13.9 µM) | MIC [3]: 16 to 32 µg/mL (≈ 27.8 to 55.7 µM) | MIC [4]: 32 µg/mL (≈ 55.7 µM) | MIC [5]: 8 µg/mL (≈ 13.9 µM) | MIC [6]: 4 µg/mL (≈ 6.96 µM) | MIC [7]: 4 µg/mL (≈ 6.96 µM) | MIC [8]: 4 to 8 µg/mL (≈ 6.96 to 13.9 µM) | MIC [9]: 8 to 16 µg/mL (≈ 13.9 to 27.8 µM) | MIC [10]: 8 to 16 µg/mL (≈ 13.9 to 27.8 µM) | MIC [11]: 8 to 16 µg/mL (≈ 13.9 to 27.8 µM) | MIC [12]: 8 to 16 µg/mL (≈ 13.9 to 27.8 µM) | MIC [13]: 4 µg/mL (≈ 6.96 µM)
